In ChEMBL document CHEMBL3853270, “Influence of Birch Bark Triterpenes on Keratinocytes and Fibroblasts from Diabetic and Nondiabetic Donors” (2016):
Activity calls are given as the source filed them.

Columns and labels:
[1] = tested on: Fibroblast; assay: Induction of shape change of actin cytoskeleton in human diabetic primary fibroblasts at 10 nM after 2 hrs by rhodamine phalloidin-staining based fluorescence microscopic analysis; type: functional
[2] = tested on: Fibroblast; assay: Induction of shape change of actin cytoskeleton in human non-diabetic primary fibroblasts at 10 nM after 2 hrs by rhodamine phalloidin-staining based fluorescence microscopic analysis; type: functional
[3] = target: Cell division control protein 42 homolog (Homo sapiens) (UniProt P60953); assay: Activation of Cdc42 in human diabetic primary keratinocytes at 10 nM after 20 mins by immunoblot method
Method in brief: (§1)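 Keratinocytes from a diabetic adult donor; incubation 3 h for RhoA, 20 min for Cdc42 and Rac1. Lysates made in glycerol/Tris pH 7.4/NaCl/NP-40/MgCl2/PMSF buffer, spun at 4 °C. Active GTP-bound form pulled down on glutathione-sepharose with GST-Rhotekin (RhoA) or GST-PAK (Cdc42, Rac1) for 1 h at 4 °C. Total and pulled-down protein read by immunoblot with ECL; n = 3.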

[4] = tested on: Fibroblast; assay: Effect on actin cytoskeleton in human non-diabetic primary fibroblasts assessed as formation of thin elongated cellular body at 10 nM after 2 hrs in presence of p-38 MAPK inhibitor LN 950 by rhodamine phalloidin-staining based fluorescence microscopic analysis; type: functional
Method in brief: (§2)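 Subconfluent cells on glass coverslips, collagen type I coated for fibroblasts; keratinocytes starved 2 days before stimulation. Exposure 2 h, then rhodamine-phalloidin staining (1:25 in PBS) and fluorescence microscopy. Controls were DMSO as solvent and PDGF (fibroblasts) or CNF1 (keratinocytes). Where used, p38-MAPK inhibitor LN 950 (100 nM) was added 30 min beforehand.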

[5] = tested on: Fibroblast; assay: Effect on actin cytoskeleton in human diabetic primary fibroblasts assessed as formation of thin elongated cellular body at 10 nM after 2 hrs by rhodamine phalloidin-staining based fluorescence microscopic analysis; type: functional; method in brief: as §2
[6] = target: Transforming protein RhoA (Homo sapiens) (UniProt P61586); assay: Activation of RhoA in human diabetic primary keratinocytes at 10 nM after 3 hrs by immunoblot method; method in brief: as §1
[7] = tested on: Fibroblast; assay: Effect on actin cytoskeleton in human non-diabetic primary fibroblasts assessed as formation of thin elongated cellular body at 10 nM after 2 hrs by rhodamine phalloidin-staining based fluorescence microscopic analysis; type: functional; method in brief: as §2
[8] = target: Ras-related C3 botulinum toxin substrate 1 (Homo sapiens) (UniProt P63000); assay: Activation of Rac1 in human diabetic primary keratinocytes at 10 nM after 20 mins by immunoblot method
Method in brief: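 Primary keratinocytes from a diabetic adult donor (NHK-d), exposed 20 min. Lysed in glycerol/Tris pH 7.4/NaCl/NP-40/MgCl2/PMSF buffer and cleared at 4 °C. Supernatant incubated 1 h at 4 °C with glutathione-sepharose beads carrying GST-PAK to pull down active GTP-bound Rac1. Blotted on a 13% gel, probed with anti-Rac1 (1:2.000) and detected by ECL; total Rac1 also measured. CNF1 (2 nM) positive control, n = 3.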

[9] = tested on: Keratinocyte; assay: Effect on actin cytoskeleton in human diabetic primary keratinocytes assessed as formation of cellular protrusions at 10 nM after 2 hrs by rhodamine phalloidin-staining based fluorescence microscopic analysis; type: functional; method in brief: as §2

Measured: Activity

Cell division control protein 42 homolog (Homo sapiens), sequence (P60953 whole entry, looked up): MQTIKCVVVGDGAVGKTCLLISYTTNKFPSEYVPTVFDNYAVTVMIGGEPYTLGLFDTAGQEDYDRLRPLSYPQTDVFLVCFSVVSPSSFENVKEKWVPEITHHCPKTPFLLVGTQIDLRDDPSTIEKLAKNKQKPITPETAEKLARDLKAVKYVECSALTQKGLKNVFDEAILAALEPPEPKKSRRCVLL
Transforming protein RhoA (Homo sapiens), sequence (P61586 whole entry): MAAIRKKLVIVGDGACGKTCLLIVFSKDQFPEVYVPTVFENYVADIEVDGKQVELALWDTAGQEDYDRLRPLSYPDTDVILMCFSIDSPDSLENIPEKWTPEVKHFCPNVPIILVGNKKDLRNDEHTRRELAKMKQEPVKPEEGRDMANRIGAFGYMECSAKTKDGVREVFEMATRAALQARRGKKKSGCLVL

C=C(C)[C@@H]1CC[C@]2(C(=O)O)CC[C@]3(C)[C@H](CC[C@@H]4[C@@]5(C)CC[C@H](O)C(C)(C)[C@@H]5CC[C@]43C)[C@@H]12
active: [1] | [2]

C=C(C)[C@@H]1CC[C@]2(C)CC[C@]3(C)[C@H](CC[C@@H]4[C@@]5(C)CC[C@H](O)C(C)(C)[C@@H]5CC[C@]43C)[C@@H]12
not listed: [1] | [2]
active: all other assays above
